Measurements: ChEMBL document CHEMBL3425450, “Neuroactive Steroids. 1. Positive Allosteric Modulators of the (γ-Aminobutyric Acid)A Receptor: Structure-Activity Relationships of Heterocyclic Substitution at C-21” (J Med Chem, 2015)
In brackets after ≈: the same amount, converted by molar mass.

Key:
[1] = Clearance in rat liver microsomes at 10 uM after 60 mins by HPLC-MS/MS analysis; format: ADME
[2] = Ratio of drug level in brain to plasma in Sprague-Dawley rat at 5 mg/kg, iv after 30 mins by LC-MS/MS analysis; format: ADME, organism-based; design: dose 5 mg/kg, route intravenous; settings: read-out: BPR
Procedure, shortened: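 Brain and plasma were sampled at a single point 30 min after the i.v. 5 mpk dose. The ratio was calculated from mean concentrations of 2 rats.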

[3] = biological target: GABA-A receptor; agonist GABA site; assay: Positive allosteric modulation of recombinant alpha4beta3delta GABAA receptor (unknown origin) expressed in CHO cells assessed as potentiation of GABA-induced channel current treated for 30 s prior to GABA stimulation for 2s by manual patch assay; format: cell-based, Homo sapiens
[4] = biological target: GABA-A receptor; agonist GABA site; assay: Positive allosteric modulation of recombinant alpha1beta2gamma2 GABAA receptor (unknown origin) expressed in LTK cells assessed as potentiation of GABA-induced channel current treated for 30 s prior to GABA stimulation for 2s by Q-patch assay; format: cell-based, Homo sapiens
[5] = Clearance in human liver microsomes at 10 uM after 60 mins by HPLC-MS/MS analysis; format: ADME
[6] = Clearance in Sprague-Dawley rat at 5 mg/kg, iv and 20 mg/kg, po by LC-MS/MS analysis; format: ADME, organism-based; settings: in vivo
Procedure, shortened: (§1)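 Rats were dosed i.v. at 5 mpk and orally at 20 mpk. Clearance and oral bioavailability were calculated from mean plasma concentrations of 2 rats.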

[7] = Clearance in mouse liver microsomes at 10 uM after 60 mins by HPLC-MS/MS analysis; format: ADME
[8] = biological target: GABA-A receptor; anion channel; assay: Displacement of [3H]TBPS from GABAA receptor in Sprague-Dawley rat brain cortical membrane after 90 mins by liquid scintillation spectrometry
[9] = Retention time of the compound by LC-MS analysis; format: physicochemical
Procedure, shortened: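 Eluents were water and acetonitrile, each with TFA, run as a 5 to 95% acetonitrile gradient over 1.5 min at 1.5 mL/min. Capillary voltage was 3.5 kV and fragmentor voltage 50 V.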

[10] = Lipophilicity, log D of the compound at 20 uM at pH 7.4 by HPLC-MS/MS analysis; format: physicochemical; settings: buffer
[11] = Aqueous solubility of the compound at pH 7.4 by HPLC-MS/MS analysis; format: physicochemical; settings: buffer
[12] = Oral bioavailability in Sprague-Dawley rat at 20 mg/kg by LC-MS/MS analysis; format: ADME, organism-based; settings: in vivo; procedure, shortened: as §1
[13] = biological target: GABA-A receptor; alpha-1/beta-2/gamma-2 (Homo sapiens) (UniProt P14867+P47870+P18507); assay: Selectivity ratio of EC50 for recombinant alpha1beta2gamma2 GABAA receptor (unknown origin) expressed in LTK cells to EC50 for recombinant alpha4beta3delta GABAA receptor (unknown origin) expressed in CHO cells; format: cell-based

SMILES	CLhep predicted at 10 µM [1] [mL/min/kg]	Kp at 0.5 h [2]	EC50 [3] [nM]	EC50 [4] [nM]	CLhep predicted at 10 µM [5] [mL/min/kg]	clearance [6] [mL/min/kg]	CLhep predicted at 10 µM [7] [mL/min/kg]	IC50 [8] [nM]	Retention_time [9] [min]	logD at 20 µM [10]	solubility [11] [µM]	bioavailability [12] [%]	Ratio EC50 [13]
C[C@@]1(O)CC[C@H]2[C@H](CC[C@@H]3[C@@H]2CC[C@]2(C)[C@@H](C(=O)Cn4ncnn4)CC[C@@H]32)C1	39.3	2.3	345	1150	5.5	18.3	67.5	6	0.87	4.5	2.5 (≈ 0.966 µg/mL)	41	–
CC(=O)[C@H]1CC[C@H]2[C@@H]3CC[C@H]4C[C@](C)(O)CC[C@]4(C)[C@H]3CC[C@]12C [GANAXOLONE]	55.7	4	103	266	6.5	51.7	67.5	42	–	5.3	0.7 (≈ 0.233 µg/mL)	10	–
C[C@@]1(O)CC[C@H]2[C@@H](CC[C@@H]3[C@@H]2CC[C@]2(C)[C@@H](C(=O)Cn4ncnn4)CC[C@@H]32)C1	14.3	2	292	945	1.67	8.33	33.8	31	0.88	4.5	0.9 (≈ 0.348 µg/mL)	67	–
C[C@@]1(O)CC[C@H]2[C@H](CC[C@@H]3[C@@H]2CC[C@]2(C)[C@@H](C(=O)Cn4cc5cccnc5n4)CC[C@@H]32)C1	–	–	1020	> 3000	–	–	–	42	0.8	–	–	–	–
C[C@@]1(O)CC[C@H]2[C@H](CC[C@@H]3[C@@H]2CC[C@]2(C)[C@@H](C(=O)Cn4cc5c(n4)CCCC5)CC[C@@H]32)C1	55.7	–	178	724	10.8	–	67.5	24	0.93	5.7	0.3 (≈ 0.132 µg/mL)	–	–
C[C@@]1(O)CC[C@H]2[C@H](CC[C@@H]3[C@@H]2CC[C@]2(C)[C@@H](C(=O)Cn4cc5cnccc5n4)CC[C@@H]32)C1	–	–	1350	> 3000	–	–	–	24	1.06	–	–	–	–
CC(=O)[C@H]1CC[C@H]2[C@@H]3CC[C@H]4C[C@](C)(O)CC[C@@H]4[C@H]3CC[C@]12C	52.8	–	553	355	8.33	–	67.5	74	–	5.1	1 (≈ 0.319 µg/mL)	–	–
C[C@@]1(O)CC[C@H]2[C@H](CC[C@@H]3[C@@H]2CC[C@]2(C)[C@@H](C(=O)Cn4ccnn4)CC[C@@H]32)C1	–	–	1830	1840	–	–	–	27	0.84	–	–	–	–
C[C@@]1(O)CC[C@H]2[C@H](CC[C@@H]3[C@@H]2CC[C@]2(C)[C@@H](C(=O)Cn4cncn4)CC[C@@H]32)C1	–	–	> 3000	> 3000	–	–	–	140	0.829	–	–	–	–
C[C@@]1(O)CC[C@H]2[C@H](CC[C@@H]3[C@@H]2CC[C@]2(C)[C@@H](C(=O)Cn4nccn4)CC[C@@H]32)C1	45	1.8	240	125	3.17	38.3	67.5	11	0.87	4.6	7.3 (≈ 2.81 µg/mL)	27	–
CC(=O)[C@H]1CC[C@H]2[C@@H]3CC[C@H]4C[C@H](O)CC[C@]4(C)[C@H]3CC[C@]12C [BREXANOLONE]	55.7	1.8	75.5	237	8.33	80	67.5	22	–	4.9	3.3 (≈ 1.05 µg/mL)	2.3	–
C[C@@]1(O)CC[C@H]2[C@H](CC[C@@H]3[C@@H]2CC[C@]2(C)[C@@H](C(=O)Cn4cc5ccncc5n4)CC[C@@H]32)C1	55.7	2.1	178	> 3000	4.5	58.3	33.8	16	0.75	4.7	1.2 (≈ 0.523 µg/mL)	40	> 17
C[C@@]1(O)CC[C@H]2[C@H](CC[C@@H]3[C@@H]2CC[C@]2(C)[C@@H](C(=O)Cn4ccnc4)CC[C@@H]32)C1	–	–	3130	> 3000	–	–	–	21	0.76	–	–	–	–
C[C@@]1(O)CC[C@H]2[C@H](CC[C@@H]3[C@@H]2CC[C@]2(C)[C@@H](C(=O)Cn4ncc5ccccc54)CC[C@@H]32)C1	–	–	508	1530	–	–	–	15	0.95	–	–	–	–
C[C@@]1(O)CC[C@H]2[C@H](CC[C@@H]3[C@@H]2CC[C@]2(C)[C@@H](C(=O)Cn4cc5ncccc5n4)CC[C@@H]32)C1	55.7	1.3	343	> 3000	4.5	73.3	60	6	0.81	4.7	12.4 (≈ 5.4 µg/mL)	1.5	> 8
